Shown are actives, neighbours in structure and some others; about 1.9% of the full set was active somewhere.
MC4R barr agon = human MC4R agonism via beta-arrestin; U2OS MC4R beta-arrestin complementation, luminescence; percent of melanotan II response, DMSO zero; activation, % at 8.9 µM; 360,000 tested, 0.98% active; P32245;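 active = activation above a per-plate cutoff, the mean activation of sample wells on that plate plus 3 SD, cut at about 8% in these data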
NTR1 ag = NTR1 (human) agonism. P30989. NTR1-U2OS beta-arrestin-GFP spot imaging, agonist mode. activation, % at 20 µM. 330,000 tested, 0.17% active;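 active = activation at or above 40% of the spot to cytoplasm intensity ratio, with at least 20 cells analyzed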
TLR9-MyD88 block = TLR9-MyD88 interaction inhibition; inhibition, % at 4.98 µM; CHO BLA complementation TLR9-MyD88, CCF4 FRET ratio; Q9NR96+Q99836; AID 504734; 340,000 tested, 0.21% active;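 active = inhibition above the mean over all tested compounds plus 3 SD, cut at about 21% in these data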
MC4R antagonist = human MC4R antagonism in cAMP assay; P32245; MC4R-expressing cells, MTII-stimulated cAMP, LANCE TR-FRET; inhibition, % at 6.5 µM; 360,000 tested, 0.48% active;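 active = inhibition above its plate's cutoff, the mean of tested wells on that plate plus 3 SD, cut at about 29% in these data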
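Assay system: U2OS-MC4R stable cell line; Also added: Melanotan II; Technique: Eu-cAMP/anti-cAMP TR-FRET, emission 671 nm; Times: 30-min compound, 1-h challenge, 1-h detection, room temperature.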
NOD2-RIPK2 inh = blocks binding of human NOD2 to RIPK2. 360,000 tested, 0.38% active. inhibition, % at 4.98 µM. CHO BLA complementation NOD2-RIPK2, CCF4 ratio. O43353; in the data active = inhibition above about 21%
Target sequence (O43353 whole entry, looked up): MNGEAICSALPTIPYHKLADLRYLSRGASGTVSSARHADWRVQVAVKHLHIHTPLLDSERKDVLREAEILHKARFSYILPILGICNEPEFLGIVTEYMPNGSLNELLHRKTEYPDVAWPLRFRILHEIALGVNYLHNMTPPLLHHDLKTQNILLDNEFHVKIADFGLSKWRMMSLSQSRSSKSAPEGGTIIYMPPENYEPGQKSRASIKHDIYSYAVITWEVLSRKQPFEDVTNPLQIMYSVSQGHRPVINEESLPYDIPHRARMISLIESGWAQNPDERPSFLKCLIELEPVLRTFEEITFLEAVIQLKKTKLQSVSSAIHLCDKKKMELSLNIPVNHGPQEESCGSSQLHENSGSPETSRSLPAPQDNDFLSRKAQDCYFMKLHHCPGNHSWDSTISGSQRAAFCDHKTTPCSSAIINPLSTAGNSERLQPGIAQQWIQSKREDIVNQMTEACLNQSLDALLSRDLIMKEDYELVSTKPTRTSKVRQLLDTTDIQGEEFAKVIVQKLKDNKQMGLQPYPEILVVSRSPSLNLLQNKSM
TLR4-MyD88 BLA = inhibitors of human TLR4-MyD88 binding; inhibition, % at 8.4 µM; HeLa CL3-4 TLR4/MyD88 BLA complementation, FRET ratio; O00206+Q99836; 200,000 tested, 0.18% active; AID 861; in the data active = inhibition above about 25%
NOD2-RIPK2 conf = confirmation of human NOD2-RIPK2 interaction inhibitors | 1,200 tested, 70% active | AID 624370 | inhibition, % at 4.98 µM | CHO cells, NOD2-RIPK2 BLA complementation, CCF4 FRET | shares compounds with NOD2-RIPK2 inh;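 active = mean inhibition across replicates above a set limit taken from the earlier primary screen, cut at about 21% in these data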
NOD2 BLA counter = hits BLA reporter in NOD2-RIPK2 inhibitor counterscreen. shares compounds with NOD2-RIPK2 inh. CHO BLA reporter, CCF4 FRET ratio. inhibition, % at 4.98 µM. 1,200 tested, 57% active;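 active = mean inhibition above the low-control mean inhibition plus three low-control SD, cut at about 11% in these data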
Hits are given with their value.

How did COc1ccc(CC2NCC(O)C2OC(C)=O)cc1 (stereo unspecified) do in these assays?
MC4R barr agon: inactive; TLR9-MyD88 block: inactive; MC4R antagonist: inactive; NOD2-RIPK2 inh: 35; NOD2-RIPK2 conf: 32; NOD2 BLA counter: inactive

How did CC(C)C[C@@H]1COc2cc(N3CCN(C)CC3)ccc2S(=O)(=O)N1 do in these assays?
NOD2-RIPK2 inh: inactive

How did COc1ccc(CC(=O)N2CCN(C)CC2)cc1 do in these assays?
MC4R barr agon: inactive; NTR1 ag: inactive; TLR9-MyD88 block: inactive; MC4R antagonist: inactive; NOD2-RIPK2 inh: inactive; TLR4-MyD88 BLA: inactive

What do the screens show for `CC(C)(C)C(=O)O[C@H]1CC[C@@]2(C)C(=CC(=O)C3C2CC[C@]2(C)C(=O)[C@H](O)CC32)C1` (stereo partly specified)?
MC4R barr agon: inactive; NTR1 ag: inactive; TLR9-MyD88 block: inactive; MC4R antagonist: inactive; NOD2-RIPK2 inh: inactive

Results for CC1=CC2OC3CC4OC(=O)C=CC=CC(C(C)O)OCC(O)C(C)CC(=O)OCC2(CC1O)C4(C)C31CO1 (stereo unspecified) ?
MC4R barr agon: inactive; TLR9-MyD88 block: inactive; MC4R antagonist: inactive; NOD2-RIPK2 inh: 21.7; NOD2-RIPK2 conf: 21.4; NOD2 BLA counter: inactive

Results for COc1ccc(-c2ccc3c(c2)CN(C(=O)CCc2ccccc2)Cc2cnnn2-3)cc1 ?
NOD2-RIPK2 inh: inactive

Results for N#CC1=C(N)Oc2c(c(=O)sc3ccccc23)C1c1cccnc1 (stereo unspecified) ?
MC4R barr agon: inactive; NTR1 ag: inactive; TLR9-MyD88 block: inactive; MC4R antagonist: inactive; NOD2-RIPK2 inh: 21.8; TLR4-MyD88 BLA: inactive; NOD2-RIPK2 conf: inactive; NOD2 BLA counter: inactive

Results for CCOC(=O)[C@]12Cc3ccccc3[C@H]1N(C)C(=O)c1cc(OC)ccc12 ?
NOD2-RIPK2 inh: inactive

Results for COC(=O)C12OCC34C(CC5C(C)=C(O)C(=O)CC5(C)C3C(O)C1O)OC(=O)C(OC(=O)/C=C(\C)C(C)C)C24 (stereo unspecified) ?
MC4R barr agon: inactive; TLR9-MyD88 block: inactive; MC4R antagonist: inactive; NOD2-RIPK2 inh: 29; NOD2-RIPK2 conf: 24; NOD2 BLA counter: inactive

How did CC(=O)OC1C(=O)OCC23CCC4(C)OC4C2OC2CC(OC(=O)C=CC=CC(=O)OCCC1C)C3(C)C21CO1 (stereo unspecified) do in these assays?
MC4R barr agon: inactive; TLR9-MyD88 block: inactive; MC4R antagonist: inactive; NOD2-RIPK2 inh: 31; NOD2-RIPK2 conf: 25; NOD2 BLA counter: inactive

Results for CCOC(=O)[C@]12Cc3cc(C)ccc3[C@H]1N(C1CCCCC1)C(=O)c1cc(OC)ccc12 ?
NOD2-RIPK2 inh: 62.3; NOD2-RIPK2 conf: 73.3; NOD2 BLA counter: inactive

How did N#CC(c1ccccc1)N1CCOCC1 (stereo unspecified) do in these assays?
MC4R barr agon: inactive; NTR1 ag: inactive; TLR9-MyD88 block: inactive; MC4R antagonist: inactive; NOD2-RIPK2 inh: inactive

What do the screens show for `Cc1nn(CC(C)C)c(Cl)c1C(=O)NC1CCCC1`?
MC4R barr agon: inactive; TLR9-MyD88 block: inactive; MC4R antagonist: inactive; NOD2-RIPK2 inh: inactive

What do the screens show for `CCOC(=O)[C@]12Cc3cc(C)ccc3[C@H]1N(CCC(=O)OC)C(=O)c1cc(OC)ccc12`?
NOD2-RIPK2 inh: inactive

Screening data deposited in PubChem BioAssay by several laboratories.
